Laboratory results from ChEMBL document CHEMBL4312006, “A novel chalcone derivative as Nrf2 activator attenuates learning and memory impairment in a scopolamine-induced mouse model” (Eur J Med Chem, 2020).
pEC50: −log10 of the molar value. Structures can show the parent of a compound that is named as a salt.

Key:
Keap1/Nrf2 = Keap1/Nrf2 (Homo sapiens, UniProt Q14145+Q16236); experiment: Activation of NRF2 in human U2OS cells co-expressing Keap1 (unknown origin) assessed as induction of NRF2 translocation to nucleus incubated for 6 hrs by beta-galactosidase based chemiluminescent assay; assay type: cell-based
Chain of Keap1/Nrf2 (Q16236 whole entry): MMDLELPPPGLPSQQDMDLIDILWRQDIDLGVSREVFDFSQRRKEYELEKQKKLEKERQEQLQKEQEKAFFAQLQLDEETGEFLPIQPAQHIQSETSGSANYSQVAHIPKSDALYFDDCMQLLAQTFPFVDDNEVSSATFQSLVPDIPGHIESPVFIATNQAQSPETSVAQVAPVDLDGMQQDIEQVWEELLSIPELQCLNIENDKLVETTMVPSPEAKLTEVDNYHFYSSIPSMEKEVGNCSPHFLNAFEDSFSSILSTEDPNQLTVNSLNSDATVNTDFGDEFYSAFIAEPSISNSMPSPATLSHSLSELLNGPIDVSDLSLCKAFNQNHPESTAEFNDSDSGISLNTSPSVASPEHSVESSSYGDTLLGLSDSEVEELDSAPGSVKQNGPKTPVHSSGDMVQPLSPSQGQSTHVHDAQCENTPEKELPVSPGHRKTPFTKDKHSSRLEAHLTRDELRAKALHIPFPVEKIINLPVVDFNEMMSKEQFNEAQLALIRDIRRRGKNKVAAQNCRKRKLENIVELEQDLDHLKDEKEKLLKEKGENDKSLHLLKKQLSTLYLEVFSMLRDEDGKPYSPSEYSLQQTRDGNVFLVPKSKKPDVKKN
Chain of Keap1/Nrf2 (Q14145 whole entry): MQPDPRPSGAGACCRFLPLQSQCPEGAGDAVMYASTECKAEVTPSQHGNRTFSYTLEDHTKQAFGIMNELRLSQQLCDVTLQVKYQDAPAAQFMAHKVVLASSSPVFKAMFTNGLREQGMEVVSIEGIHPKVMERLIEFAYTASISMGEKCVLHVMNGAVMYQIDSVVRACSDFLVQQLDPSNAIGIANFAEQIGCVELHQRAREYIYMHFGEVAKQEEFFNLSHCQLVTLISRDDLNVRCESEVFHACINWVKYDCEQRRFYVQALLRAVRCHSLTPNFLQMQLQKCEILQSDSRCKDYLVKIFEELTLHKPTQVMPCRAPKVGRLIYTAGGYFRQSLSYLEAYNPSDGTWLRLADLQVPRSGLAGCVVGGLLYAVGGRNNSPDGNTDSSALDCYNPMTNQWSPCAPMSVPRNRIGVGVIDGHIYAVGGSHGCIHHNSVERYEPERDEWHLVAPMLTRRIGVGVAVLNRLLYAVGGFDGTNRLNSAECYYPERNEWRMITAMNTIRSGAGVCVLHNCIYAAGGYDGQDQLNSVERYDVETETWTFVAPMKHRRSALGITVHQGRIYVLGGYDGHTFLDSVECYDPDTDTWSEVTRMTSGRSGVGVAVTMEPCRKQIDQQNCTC
Outline: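 PathHunter U2OS cells engineered to co-express enzyme donor-tagged NRF2 and nuclear-localized enzyme acceptor; Nrf2 nuclear translocation reconstitutes β-galactosidase. Cells in 96-well plates exposed to a range of compound concentrations for 6 h at room temperature (20–23 °C), then 1 h with detection reagent in the dark; chemiluminescence (RLU) read. EC50 from concentration-response curve, mean ± SEM, triplicate.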

[1] = target: T1, Nuclear factor erythroid 2-related factor 2 (Mus musculus) (UniProt Q60795); experiment: Activation of NRF2 in mouse BV2 cells assessed as upregulation of HO1 at 20 uM by ELISA relative to control; assay type: cell-based
T1 sequence (whole entry): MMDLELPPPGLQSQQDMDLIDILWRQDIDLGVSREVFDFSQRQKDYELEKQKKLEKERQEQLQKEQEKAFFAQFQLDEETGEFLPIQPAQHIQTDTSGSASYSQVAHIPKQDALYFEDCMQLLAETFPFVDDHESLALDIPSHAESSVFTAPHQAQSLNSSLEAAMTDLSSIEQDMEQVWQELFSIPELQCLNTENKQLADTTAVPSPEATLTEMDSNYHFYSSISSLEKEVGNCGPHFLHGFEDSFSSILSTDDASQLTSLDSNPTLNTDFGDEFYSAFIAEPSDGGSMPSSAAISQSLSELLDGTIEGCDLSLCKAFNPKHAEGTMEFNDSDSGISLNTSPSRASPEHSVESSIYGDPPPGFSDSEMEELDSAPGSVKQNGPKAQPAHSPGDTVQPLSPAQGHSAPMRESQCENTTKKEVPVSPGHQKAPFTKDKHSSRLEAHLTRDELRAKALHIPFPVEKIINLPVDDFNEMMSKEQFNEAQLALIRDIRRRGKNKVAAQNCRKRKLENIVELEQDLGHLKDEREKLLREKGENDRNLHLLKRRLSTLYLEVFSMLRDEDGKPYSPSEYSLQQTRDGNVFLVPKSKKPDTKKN

| SMILES | pEC50 (Keap1/Nrf2) | Activity [1] [%] |
| --- | --- | --- |
| O=C(/C=C/c1cccnc1)c1ccc(OCCCN2CCOCC2)cc1 | < 5.30 | – |
| O=C(/C=C/c1ccccc1C(F)(F)F)c1ccc(OCCCN2CCOCC2)cc1 | 5.87 | 351 |
| O=C(/C=C/c1ccccn1)c1ccc(OCCCN2CCOCC2)cc1 | < 5.30 | 112 |
| O=C(/C=C/c1ccccc1Cl)c1ccc(OCCCN2CCCC2)cc1 | 5.86 | – |
| COc1ccccc1/C=C/C(=O)c1ccc(OCC(=O)N2CCN(C)CC2)cc1 | 5.72 | – |
| CN1CCN(C(=O)COc2ccc(C(=O)/C=C/c3ccccc3Cl)cc2)CC1 | 6.01 | – |
| O=C(/C=C/c1ccc(C(F)(F)F)cc1)c1ccc(OCCCN2CCOCC2)cc1 | 5.61 | – |
| COc1ccccc1/C=C/C(=O)c1ccc(OCCCN2CCOCC2)cc1 | 5.79 | 345 |
| COc1ccccc1/C=C/C(=O)c1ccc(OCC(=O)N(C)C)cc1 | 5.84 | – |
| COc1ccccc1/C=C/C(=O)c1ccc(OCCCN2CCN(C)CC2)cc1 | 5.48 | 217 |
| COC(=O)/C=C/C(=O)OC [DIMETHYL FUMARATE] | 5.29 | – |
| CN(C)C(=O)COc1ccc(C(=O)/C=C/c2ccccn2)cc1 | 5.96 | – |
| CN(C)C(=O)COc1ccc(C(=O)/C=C/c2cccnc2)cc1 | 5.84 | – |
| O=C(/C=C/c1ccccn1)c1ccc(OCC(=O)N2CCOCC2)cc1 | 5.91 | – |
| CN1CCN(C(=O)COc2ccc(C(=O)/C=C/c3ccccc3)cc2)CC1 | 5.74 | – |
| O=C(/C=C/c1cccc(C(F)(F)F)c1)c1ccc(OCCCN2CCOCC2)cc1 | 5.69 | – |
| COc1cccc(/C=C/C(=O)c2ccc(OCCCN3CCOCC3)cc2)c1 | 5.59 | – |
| O=C(/C=C/c1ccccc1Cl)c1ccc(OCCCN2CCOCC2)cc1 | 5.62 | – |
| COc1ccc(/C=C/C(=O)c2ccc(OCCCN3CCOCC3)cc2)cc1 | 5.16 | 166 |
| COc1ccccc1/C=C/C(=O)c1ccccc1OCCCN1CCOCC1 | 5.26 | 146 |
| O=C(/C=C/c1ccccc1Cl)c1cccc(OCCCN2CCOCC2)c1 | 5.55 | – |
| CN(C)C(=O)COc1ccc(C(=O)/C=C/c2ccccc2C(F)(F)F)cc1 | 5.95 | – |
| COc1ccccc1/C=C/C(=O)c1cccc(OCCCN2CCOCC2)c1 | 5.76 | < 200 |
| COc1ccccc1/C=C/C(=O)c1ccc(OCC(=O)N2CCOCC2)cc1 | 5.75 | – |
| O=C(/C=C/c1ccccc1C(F)(F)F)c1cccc(OCCCN2CCOCC2)c1 | 5.64 | – |
| COc1ccccc1/C=C/C(=O)c1ccc(OCCCN2CCCC2)cc1 | 6.00 | 289 |
| CN(C)C(=O)COc1ccc(C(=O)/C=C/c2ccncc2)cc1 | 5.87 | – |
| O=C(/C=C/c1ccccc1C(F)(F)F)c1ccc(OCC(=O)N2CCOCC2)cc1 | 5.97 | – |
| O=C(/C=C/c1ccccc1C(F)(F)F)c1ccc(OCCCN2CCCC2)cc1 | < 6.00 | – |
| CN1CCN(C(=O)COc2ccc(C(=O)/C=C/c3ccccc3F)cc2)CC1 | 5.81 | – |
